Assay results as given in article PMC10013843 (Molecular psychiatry, 2022).

Legend:
[1] = target: mu-opioid receptors, MOR (Rattus norvegicus, UniProt P33535); assay: [^3H]DAMGO competition binding, rat brain membranes
[2] = target: kappa-opioid receptors, KOR (Rattus norvegicus, UniProt P34975); assay: [^3H]U69,593 competition binding, rat brain membranes
[3] = target: KOR (OPRK1) (Homo sapiens, UniProt P41145); assay: cAMP BRET; assay type: cell-based; conditions: HEK-293 cells, up to a concentration of 1 mM
How it was run: (§1)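 HEK-293 cells (DMEM, 10% FBS, 37°C/5% CO2) were PEI-transfected with 5 μg untagged MOR, KOR or DOR plus 5 μg CAMYEL cAMP biosensor and used 48 h later. Cells were suspended in DPBS with 100 μM metabisulfite and 5.5 mM glucose and kept 45 min in the dark. Forskolin (10 μM) was added for 5 min, then coelenterazine H (5 μM) for 5 min, then compound. BRET (535/475 nm) was read 5 min later, forskolin-only background subtracted, and expressed as % of each receptor's maximum. Triplicates; 3–6 experiments for EC50/Emax.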

[4] = target: delta-opioid receptor (DOR; OPRD1) (Homo sapiens, UniProt P41143); assay: cAMP BRET; assay type: cell-based; conditions: HEK-293 cells, up to a concentration of 1 mM
How it was run: as §1

[5] = tested on: >80 receptor and enzymatic binding sites; assay: Receptor and enzyme competitive screen; conditions: 100 nM
How it was run: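 In an outsourced panel, membranes from stable cell lines expressing each receptor or enzyme were incubated with the target's radioligand, with or without test compound at 100 nM or 10 μM. A reference compound ran concurrently, and a specific agonist or antagonist defined nonspecific binding. Bound ligand was collected by vacuum filtration through presoaked glass-fibre filters, washed with ice-cold buffer and counted by scintillation.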

[6] = target: NK1R (Rattus norvegicus, UniProt P14600); assay: [^3H]-Substance P binding, rat whole brain membrane homogenates
[7] = target: mGluR3 (Homo sapiens, UniProt Q14832); assay: [^3H]LY341495 competition binding, recombinant receptor membranes; conditions: membranes expressing human recombinant mGluR3
[8] = target: mGluR1 (Homo sapiens, UniProt Q13255); assay: mGluR functional assay; assay type: biochemical
[9] = target: mGluR4 (Homo sapiens, UniProt Q14833); assay: mGluR functional assay; assay type: biochemical
[10] = target: mGluR6 (Homo sapiens, UniProt O15303); assay: mGluR functional assay; assay type: biochemical
[11] = target: mGluR8 (Homo sapiens, UniProt O00222); assay: mGluR functional assay; assay type: biochemical
[12] = target: T1, HCN1 channel (Homo sapiens, UniProt O60741); assay: HCN1 channel functional interaction; assay type: biochemical
T1 sequence (O60741 1-890): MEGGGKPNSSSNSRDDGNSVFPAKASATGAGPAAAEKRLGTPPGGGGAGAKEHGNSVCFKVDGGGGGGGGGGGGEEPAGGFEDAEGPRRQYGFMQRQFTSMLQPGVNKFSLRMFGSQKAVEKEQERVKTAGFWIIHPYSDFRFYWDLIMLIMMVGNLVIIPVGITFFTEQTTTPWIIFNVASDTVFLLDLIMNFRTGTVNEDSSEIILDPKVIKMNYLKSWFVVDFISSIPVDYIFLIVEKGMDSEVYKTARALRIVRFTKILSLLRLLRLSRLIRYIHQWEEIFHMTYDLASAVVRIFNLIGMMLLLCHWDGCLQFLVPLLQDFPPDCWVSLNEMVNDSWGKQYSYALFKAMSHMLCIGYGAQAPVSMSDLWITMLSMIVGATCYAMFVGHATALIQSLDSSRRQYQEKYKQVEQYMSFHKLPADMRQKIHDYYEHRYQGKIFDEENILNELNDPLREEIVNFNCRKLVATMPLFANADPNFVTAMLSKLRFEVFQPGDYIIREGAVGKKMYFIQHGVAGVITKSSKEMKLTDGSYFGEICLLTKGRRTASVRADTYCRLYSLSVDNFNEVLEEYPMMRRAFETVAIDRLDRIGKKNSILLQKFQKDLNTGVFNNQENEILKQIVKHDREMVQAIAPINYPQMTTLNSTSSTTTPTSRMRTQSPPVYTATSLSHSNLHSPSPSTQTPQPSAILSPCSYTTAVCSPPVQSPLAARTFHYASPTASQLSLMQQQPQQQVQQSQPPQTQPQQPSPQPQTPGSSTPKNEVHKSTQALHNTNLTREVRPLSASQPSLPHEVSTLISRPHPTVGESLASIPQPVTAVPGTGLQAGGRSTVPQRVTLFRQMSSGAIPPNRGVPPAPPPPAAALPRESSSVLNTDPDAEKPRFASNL

[13] = target: sigma-1 receptors (Rattus norvegicus, UniProt Q9R0C9); assay: [^3H]-pentazocine competition binding, rat brain membranes
[14] = tested on: cDNA libraries derived from human adult brain, human lung cancer cells, and human placenta; assay: Yeast 3-hybrid screen, human cDNA libraries; conditions: lung cancer cell and placenta libraries
[15] = target: tropomyosin receptor kinase B (TrkB) (Homo sapiens, UniProt Q16620); assay: Screening and target deconvolution experiments; assay type: binding
[16] = target: glucocorticoid receptor (GR) (Homo sapiens, UniProt P04150); assay: Screening and target deconvolution experiments; assay type: binding
[17] = tested on: mice; assay: Forced swimming test; assay type: in vivo, mouse; conditions: 24 hours after
How it was run: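 Male CD-1 mice (35–40 g, n = 8/condition) received a single IP dose of test compound (1, 3 or 10 mg/kg) or saline 24 h before a 6-min swim under 800 lux. Cylinders were 30 cm high × 20 cm diameter, holding 15 cm of water at 23 ± 1°C. A blinded observer scored immobility from video over the last 4 min.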

[18] = after administration of antidepressant-like doses; cited from earlier work
[19] = tested on: rats; conditions: i.v. doses up to 160 mg/kg; cited from earlier work
[20] = tested on: opioid receptors; conditions: cited from earlier work
[21] = tested on: mice; conditions: cited from earlier work

## N[C@@]1(c2ccccc2Cl)CCC[C@@H](O)C1=O [(2R,6R)-HNK, (2R,6R)-hydroxynorketamine]
[1]; concentrations up to 100 μM
  binding to opioid receptors (MOR): does not bind
[1]; rat brain membranes
  MOR binding, displacement of [^3H]DAMGO: failed to displace
[2]; concentrations up to 100 μM
  binding to opioid receptors (KOR): does not bind
[2]; rat brain membranes
  KOR binding, displacement of [^3H]U69,593: failed to displace
[3]
  cAMP response (inhibition of cAMP accumulation): did not induce any cAMP response
[4]
  cAMP response (inhibition of cAMP accumulation): did not induce any cAMP response
[5]
  hits in competitive screen: No hits
[6]
  [^3H]-Substance P binding: did not alter
[7]
  displacement of [^3H]LY341475: failed to displace
[8]
  effect in functional assay at mGluR1: no effects
[9]
  effect in functional assay at mGluR4: no effects
[10]
  effect in functional assay at mGluR6: no effects
[11]
  effect in functional assay at mGluR8: no effects
[12]
  interaction with the HCN1 channel: neither (2R,6R)-HNK nor ketamine interacted
[13]
  binding to sigma receptors ([^3H]-pentazocine): did not bind
[14]
  high-confidence (2R,6R)-HNK-protein interactions: did not identify any positive high-confidence (2R,6R)-HNK-protein interactions
[15]
  interaction with TrkB: failed to interact
[16]
  interaction with GR: failed to interact
[17]; 1 mg/kg IP
  immobility time in forced swimming test, difference from vehicle: but not 1 mg/kg
[17]; 3 or 10 mg/kg IP, single administration
  immobility time in forced swimming test: reduced immobility time
[18]
  concentration achieved in the brain: ~ 10 μM
[19]
  NMDAR-associated neurotoxicity: does not produce NMDAR-associated neurotoxicity
[20]
  functional properties at opioid receptors: inverse agonist properties
[21]
  pain reduction after naloxone pretreatment: not blocked by naloxone pretreatment
